According to ChEMBL document CHEMBL3259808, “Optimization of antitrypanosomatid agents: identification of nonmutagenic drug candidates with in vivo activity” (J Med Chem, 2014):
Where “and” joins values, the source holds several entries; their conditions need not be identical. Equal entries are not always repeated. Values belong to the compound of their own block, whether it stands above or below them.

Assays:
[1] = Selectivity index, ratio of IC50 for African green monkey Vero cells to IC50 for Trypanosoma cruzi Sylvio X-10 amastigotes; assay type: toxicity, cell-based; conditions: read-out: Ratio IC50
Outline: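 VERO cytotoxicity: cells exposed 48 h at 37 °C, 5% CO2 to serial dilutions from a maximum of 2000 μM (DMSO stocks; DMSO <0.1% control); growth inhibition read by MTT at 570 nm. Amastigote IC50: Sylvio X-10-infected VERO cells, five doses, infected cells counted among 300 (Giemsa), quadruplicate, three experiments, sigmoidal fit. SI = IC50 VERO / IC50 amastigote.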

[2] = Selectivity index, ratio of IC50 for human RBC to IC50 for Trypanosoma cruzi Sylvio X-10 amastigotes
Outline: (§1)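 Hemolysis: washed human erythrocytes (2% w/v in PBS) incubated 24 h at 37 °C with compound at final 50, 100 and 200 μM. Ten replicates per concentration. Hemoglobin release read at 405 nm against water lysis as 100%; amphotericin B 1.5 μM was the positive control. SI = IC50 red cells / parasite IC50 (Sylvio X-10 amastigotes or Tulahuen 2 epimastigotes).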

Trypanosoma cruzi [3] = test: Antitrypanosomal activity against Trypanosoma cruzi Sylvio X-10 amastigotes infected in African green monkey Vero cells assessed as eradication of amastigotes after 72 hrs by Giemsa staining-based assay; conditions: vero
Trypanosoma cruzi [4] = test: Antitrypanosomal activity against Trypanosoma cruzi Tulahuen 2 epimastigotes assessed as growth inhibition after 5 days; assay type: functional, organism-based; conditions: Trypanosoma cruzi, Tulahuen 2, 120 h
Outline: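 Epimastigotes were grown axenically at 28 °C in BHI-tryptose with 5% FBS and seeded from a 5–7 day culture at 1 × 10⁶ cells/mL. Drug from a DMSO stock was added (final DMSO ≤0.4%; the control contained 0.4% DMSO). Duplicates were run. A600 was read at day 5, and % inhibition was calculated relative to day-0 and control readings. IC50 = concentration that halves the absorbance ratio.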

[5] = Selectivity index, ratio of IC50 for mouse J774.1 cells to IC50 for Trypanosoma cruzi Sylvio X-10 amastigotes; assay type: toxicity; conditions: read-out: Ratio IC50
Outline: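 J774.1 macrophages grown in DMEM with 10% heat-inactivated FCS and allowed to attach 48 h, then exposed 48 h at 37 °C to 12.5–400.0 μM. Triplicates. MTT 0.1 mg/mL for 3 h, read at 560 nm; IC50 by linear regression against the solvent control. SI = IC50 J774.1 / parasite IC50 (Sylvio X-10 amastigotes or Tulahuen 2 epimastigotes, the latter measured by A600 growth inhibition at day 5).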

Trypanosoma cruzi [6] = test: Antitrypanosomal activity against Trypanosoma cruzi Sylvio X-10 amastigotes infected in African green monkey Vero cells assessed as eradication of amastigotes after 5 days by Giemsa staining-based assay; assay type: functional, organism-based; conditions: Sylvio X-10, Vero, 120 h
Outline: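 VERO cells in RPMI 1640 with 10% hiFCS were allowed to adhere for 24 h at 37 °C in 5% CO₂, then infected with tissue-derived trypomastigotes at 10:1. Free parasites were washed off after 24 h, and cultures were treated at five compound doses (text gives 72 h / 5 days). Cultures were methanol-fixed and Giemsa-stained, and infected cells were counted among 300. Quadruplicates were run in three independent experiments. IC50/IC90 were obtained by sigmoidal regression.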

Salmonella typhimurium [7] = test: Mutagenic activity in Salmonella typhimurium TA98 at 3 to 250 ug/plate by Ames test; assay type: toxicity, organism-based; conditions: salmonella enterica subsp. enterica serovar typhimurium
Outline: (§2)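 Ames plate-incorporation assay with S. typhimurium TA98 in Vogel-Bonner E minimal glucose agar. Toxicity toward the bacteria was checked first. DMSO solutions were run in triplicate at five consecutive third-dilutions, starting at the highest non-toxic dose. Positive controls were 4-nitro-o-phenylenediamine (20.0 μg/plate) and 2-aminofluorene (10.0 μg/plate); DMSO was the negative control. Revertants were counted manually. A compound was called mutagenic when revertants were at least twice the negative control at two or more consecutive doses.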

Salmonella typhimurium [8] = test: Mutagenic activity in Salmonella typhimurium TA98 at 3 to 250 ug/plate by Ames test in presence of mouse liver S9 fraction; assay type: toxicity, organism-based; conditions: salmonella enterica subsp. enterica serovar typhimurium; outline: as §2
Salmonella typhimurium [9] = test: Mutagenic activity in Salmonella typhimurium TA98 at 0.005 to 0.4 ug/plate by Ames test; assay type: toxicity, organism-based; conditions: salmonella enterica subsp. enterica serovar typhimurium
Outline: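 Direct plate incubation on minimal glucose agar (Vogel-Bonner E). Compound toxicity to the bacteria was checked first. DMSO solutions were tested at five consecutive 3-fold dilutions, starting from the highest non-toxic dose, in triplicate, without metabolic activation. DMSO served as negative control. Revertants were counted manually; mutagenic = revertants at least double the negative control at two or more consecutive doses.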

Salmonella typhimurium [10] = test: Mutagenic activity in Salmonella typhimurium TA98 at 0.005 to 0.4 ug/plate by Ames test in presence of mouse liver S9 fraction; assay type: toxicity, organism-based; conditions: salmonella enterica subsp. enterica serovar typhimurium
Outline: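 Plate-incorporation Ames test on minimal glucose agar with 500 μL Aroclor-treated mouse liver S9 added. DMSO solutions were tested at five consecutive 3-fold dilutions from the highest non-toxic dose, in triplicate, with a DMSO negative control. Revertants were counted manually; a compound was scored mutagenic when revertants were at least twice the negative control for two or more consecutive doses.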

Salmonella typhimurium [11] = test: Mutagenic activity in Salmonella typhimurium TA98 at 5 to 400 ug/plate by Ames test; assay type: toxicity, organism-based; conditions: salmonella enterica subsp. enterica serovar typhimurium; outline: as §2
[12] = Selectivity index, ratio of IC50 for human RBC to IC50 for Trypanosoma cruzi Tulahuen 2 epimastigotes; outline: as §1
[13] = Cytotoxicity against African green monkey Vero cells assessed as growth inhibition at 25 uM after 48 hrs by MTT assay relative to control; assay type: cell-based; conditions: chlorocebus sabaeus, read-out: GI
Outline: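 VERO cells were exposed to serial dilutions in fresh medium of compounds dissolved in DMSO, for 48 h at 37 °C in 5% CO₂. A DMSO (<0.1%) negative control was included. Growth inhibition was read by MTT at 570 nm; nifurtimox was the positive control.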

Trypanosoma cruzi [14] = test: Antitrypanosomal activity against Trypanosoma cruzi Sylvio X-10 amastigotes infected in African green monkey Vero cells assessed as eradication of amastigotes after 72 hrs by Giemsa staining-based assay; conditions: Sylvio X-10, Vero
Salmonella typhimurium [15] = test: Mutagenic activity in Salmonella typhimurium TA98 at 6 to 500 ug/plate by Ames test in presence of mouse liver S9 fraction; assay type: toxicity, organism-based; conditions: salmonella enterica subsp. enterica serovar typhimurium; outline: as §2
Salmonella typhimurium [16] = test: Mutagenic activity in Salmonella typhimurium TA98 at 6 to 500 ug/plate by Ames test; assay type: toxicity, organism-based; conditions: salmonella enterica subsp. enterica serovar typhimurium; outline: as §2
Salmonella typhimurium [17] = test: Mutagenic activity in Salmonella typhimurium TA98 at 0.04 to 4 ug/plate by Ames test in presence of mouse liver S9 fraction; assay type: toxicity, organism-based; conditions: salmonella enterica subsp. enterica serovar typhimurium; outline: as §2
Salmonella typhimurium [18] = test: Mutagenic activity in Salmonella typhimurium TA98 at 0.04 to 4 ug/plate by Ames test; assay type: toxicity, organism-based; conditions: salmonella enterica subsp. enterica serovar typhimurium; outline: as §2

IC50 (Trypanosoma cruzi [6]): 2550 nM
IC50 (Trypanosoma cruzi [4]): 20000 nM
SMILES: C=CCn1c(C)csc1=N/N=C/c1ccc([N+](=O)[O-])s1
Activity (Salmonella typhimurium [9]): Non-toxic
Activity (Salmonella typhimurium [10]): Non-toxic

IC50 (Trypanosoma cruzi [4]): 20000 nM
SMILES: C=CCN1C(=O)CS\C1=N/N=C/C=C/c1cccs1
Activity (Salmonella typhimurium [11]): Toxic
Activity (Salmonella typhimurium [8]): Toxic

IC90 (Trypanosoma cruzi [14]): > 25000 nM
IC50 (Trypanosoma cruzi [6]): > 25000 nM
IC50 (Trypanosoma cruzi [4]): 600 nM
SMILES: C=CCNC(=S)N/N=C/C=C/C=C/c1cccs1
Activity (Salmonella typhimurium [15]): Non-toxic
Activity (Salmonella typhimurium [16]): Non-toxic

IC50 (Trypanosoma cruzi [4]): 9000 nM
SMILES: C=CCn1c(-c2ccc(N)cc2)cs\c1=N/N=C/C=C/c1ccco1
Activity (Salmonella typhimurium [17]): Non-toxic
Activity (Salmonella typhimurium [18]): Non-toxic

Further lines, the compound ahead of its results:

SMILES: CC1CS(=O)(=O)CCN1/N=C/c1ccc([N+](=O)[O-])o1 (stereo unspecified) [NIFURTIMOX]
selectivity ratio [1]: 200
Ratio IC50 [2]: 150
IC50 (Trypanosoma cruzi [3]): 450 nM and 2400 nM
IC50 (Trypanosoma cruzi [4]): 8000 nM
selectivity ratio [5]: 200

SMILES: C=CCNC(=S)N/N=C/C=C/c1ccc([N+](=O)[O-])s1
selectivity ratio [1]: 60
IC50 (Trypanosoma cruzi [6]): 1290 nM
Ratio IC50 [2]: 82
Activity (Salmonella typhimurium [7]): Toxic
IC50 (Trypanosoma cruzi [4]): 1200 nM
Activity (Salmonella typhimurium [8]): Toxic

SMILES: CC(=O)N(C1=NN(C(C)=O)C(c2ccc([N+](=O)[O-])s2)S1)c1ccccc1 (stereo unspecified)
IC50 (Trypanosoma cruzi [4]): 2900 nM
Activity (Salmonella typhimurium [9]): Toxic
Ratio IC50 [12]: 3
Activity (Salmonella typhimurium [10]): Non-toxic
inhibition at 48 h, 25 µM [13]: > 50%
